In ChEMBL document CHEMBL1811814, “Synthesis and evaluation of indole, pyrazole, chromone and pyrimidine based conjugates for tumor growth inhibitory activities--development of highly efficacious cytotoxic agents” (Eur J Med Chem, 2010):

Tests used:
Format in all cases: functional
Parameters in all cases: scale not given: the % may be the effect or the level left
UACC-257 = experiment: Growth inhibition of human UACC257 cells assessed tumor cell growth at 10^-5 M
In short: (§1)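 Single-dose screen at 10^-5 M across the 60 human tumor cell line panel, run to NCI standards. The value is the percent growth of each cell line in the presence of compound. Compounds active at this dose moved on to five-concentration testing (10^-4 to 10^-8 M).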

MOLT-4 = experiment: Growth inhibition of human MOLT4 cells assessed tumor cell growth at 10^-5 M
In short: (§2)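 NCI 60-human-tumor-cell-line panel screen. Each compound was tested at a single concentration of 10^-5 M, and percent growth of tumor cells was recorded for each cell line. Growth inhibition was expressed from these percent-growth values.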

NCI-H23 = experiment: Growth inhibition of human NCI-H23 cells assessed tumor cell growth at 10^-5 M; in short: as §2
SW-620 = experiment: Growth inhibition of human SW620 cells assessed tumor cell growth at 10^-5 M; in short: as §1
NCI/ADR-RES = experiment: Growth inhibition of human NCI/ADR-RES cells assessed tumor cell growth at 10^-5 M; in short: as §2
K562 = experiment: Growth inhibition of human K562 cells assessed tumor cell growth at 10^-5 M; in short: as §2
HL-60(TB) = experiment: Growth inhibition of human HL-60(TB) cells assessed tumor cell growth at 10^-5 M
In short: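 HL-60(TB), part of the 60-line panel, tested at a single concentration of 10^-5 M. The read-out is percent tumor cell growth relative to untreated growth.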

CCRF-CEM = experiment: Growth inhibition of human CCRF-CEM cells assessed tumor cell growth at 10^-5 M; in short: as §2
CAKI-1 = experiment: Growth inhibition of human Caki1 cells assessed tumor cell growth at 10^-5 M; in short: as §2
SNB-19 = experiment: Growth inhibition of human SNB19 cells assessed tumor cell growth at 10^-5 M; in short: as §1
MDA-MB-231 = experiment: Growth inhibition of human MDA-MB-231 cells assessed tumor cell growth at 10^-5 M; in short: as §2
HCC 2998 = experiment: Growth inhibition of human HCC2998 cells assessed tumor cell growth at 10^-5 M; in short: as §2
NCI-H322M = experiment: Growth inhibition of human NCI-H322M cells assessed tumor cell growth at 10^-5 M; in short: as §2
HT-29 = experiment: Growth inhibition of human HT-29 cells assessed tumor cell growth at 10^-5 M; in short: as §2
MCF7 = experiment: Growth inhibition of human MCF7 cells assessed tumor cell growth at 10^-5 M; in short: as §2
HCT-15 = experiment: Growth inhibition of human HCT15 cells assessed tumor cell growth at 10^-5 M; in short: as §2
IGROV-1 = experiment: Growth inhibition of human IGROV1 cells assessed tumor cell growth at 10^-5 M; in short: as §2
U-251 = experiment: Growth inhibition of human U251 cells assessed tumor cell growth at 10^-5 M; in short: as §1
MDA-MB-468 = experiment: Growth inhibition of human MDA-MB-468 cells assessed tumor cell growth at 10^-5 M; in short: as §2
UACC-62 = experiment: Growth inhibition of human UACC62 cells assessed tumor cell growth at 10^-5 M; in short: as §1
HCT-116 = experiment: Growth inhibition of human HCT116 cells assessed tumor cell growth at 10^-5 M; in short: as §2
SF-295 = experiment: Growth inhibition of human SF295 cells assessed tumor cell growth at 10^-5 M; in short: as §2
TK-10 = experiment: Growth inhibition of human TK10 cells assessed tumor cell growth at 10^-5 M; in short: as §1
SK-MEL-5 = experiment: Growth inhibition of human SK-MEL-5 cells assessed tumor cell growth at 10^-5 M; in short: as §2
786-0 = experiment: Growth inhibition of human 786-0 cells assessed tumor cell growth at 10^-5 M; in short: as §2
T47D = experiment: Growth inhibition of human T47D cells assessed tumor cell growth at 10^-5 M; in short: as §1
OVCAR-8 = experiment: Growth inhibition of human OVCAR8 cells assessed tumor cell growth at 10^-5 M; in short: as §2
NCI-H226 = experiment: Growth inhibition of human NCI-H226 cells assessed tumor cell growth at 10^-5 M; in short: as §2
A549 = experiment: Growth inhibition of human A549 cells assessed tumor cell growth at 10^-5 M; in short: as §2
BT-549 = experiment: Growth inhibition of human BT549 cells assessed tumor cell growth at 10^-5 M; in short: as §2
HOP-62 = experiment: Growth inhibition of human HOP62 cells assessed tumor cell growth at 10^-5 M; in short: as §2
OVCAR-3 = experiment: Growth inhibition of human OVCAR3 cells assessed tumor cell growth at 10^-5 M; in short: as §2
SF-268 = experiment: Growth inhibition of human SF268 cells assessed tumor cell growth at 10^-5 M; in short: as §2
MDA-MB-435 = experiment: Growth inhibition of human MDA-MB-435 cells assessed tumor cell growth at 10^-5 M; in short: as §2
NCI-H460 = experiment: Growth inhibition of human NCI-H460 cells assessed tumor cell growth at 10^-5 M; in short: as §2
M14 = experiment: Growth inhibition of human M14 cells assessed tumor cell growth at 10^-5 M; in short: as §2
UO-31 = experiment: Growth inhibition of human UO31 cells assessed tumor cell growth at 10^-5 M; in short: as §1
SF-539 = experiment: Growth inhibition of human SF539 cells assessed tumor cell growth at 10^-5 M; in short: as §2
SK-OV-3 = experiment: Growth inhibition of human SKOV3 cells assessed tumor cell growth at 10^-5 M; in short: as §2
PC-3 = experiment: Growth inhibition of human PC3 cells assessed tumor cell growth at 10^-5 M; in short: as §2
DU-145 = experiment: Growth inhibition of human DU145 cells assessed tumor cell growth at 10^-5 M; in short: as §2
A498 = experiment: Growth inhibition of human A498 cells assessed tumor cell growth at 10^-5 M; in short: as §2
HOP-92 = experiment: Growth inhibition of human HOP92 cells assessed tumor cell growth at 10^-5 M; in short: as §2
COLO 205 = experiment: Growth inhibition of human COLO205 cells assessed tumor cell growth at 10^-5 M; in short: as §2
RXF 393 = experiment: Growth inhibition of human RXF393 cells assessed tumor cell growth at 10^-5 M; in short: as §2
ACHN = experiment: Growth inhibition of human ACHN cells assessed tumor cell growth at 10^-5 M; in short: as §2
SNB-75 = experiment: Growth inhibition of human SNB75 cells assessed tumor cell growth at 10^-5 M; in short: as §1
[1] = Growth inhibition of human […] cells assessed tumor cell growth at 10^-5 M; in short: as §2
SK-MEL-2 = experiment: Growth inhibition of human SK-MEL-2 cells assessed tumor cell growth at 10^-5 M; in short: as §2
OVCAR-4 = experiment: Growth inhibition of human OVCAR4 cells assessed tumor cell growth at 10^-5 M; in short: as §2
OVCAR-5 = experiment: Growth inhibition of human OVCAR5 cells assessed tumor cell growth at 10^-5 M; in short: as §2
SR = experiment: Growth inhibition of human SR cells assessed tumor cell growth at 10^-5 M; in short: as §1
NCI-H522 = experiment: Growth inhibition of human NCI-H522 cells assessed tumor cell growth at 10^-5 M; in short: as §2
KM12 = experiment: Growth inhibition of human KM12 cells assessed tumor cell growth at 10^-5 M; in short: as §2
LOX IMVI = experiment: Growth inhibition of human LOXIMVI cells assessed tumor cell growth at 10^-5 M; in short: as §2
Malme-3M = experiment: Growth inhibition of human MALME-3M cells assessed tumor cell growth at 10^-5 M; in short: as §2
EKVX = experiment: Growth inhibition of human EKVX cells assessed tumor cell growth at 10^-5 M; in short: as §2
[2] = Growth inhibition of human Hs 578T cells assessed tumor cell growth at 10^-5 M; in short: as §2
SN12C = experiment: Growth inhibition of human SN12C cells assessed tumor cell growth at 10^-5 M; in short: as §2
SK-MEL-28 = experiment: Growth inhibition of human SK-MEL-28 cells assessed tumor cell growth at 10^-5 M; in short: as §2

`CC1=NN(c2cccc(Cl)c2)C(=O)/C1=C\c1cn(Cc2ccccc2)c2ccccc12` gave an Activity (UACC-257) of 93.1%, an Activity (MOLT-4) of 89.6% and an Activity (NCI-H23) of 88.9%. For the same compound, the Activity (SW-620) was 93.2%, the Activity (NCI/ADR-RES) was 100.71% and the Activity (K562) was 93.59%. The Activity (HL-60(TB)) was 99.67%, the Activity (CCRF-CEM) was 109.04% and the Activity (CAKI-1) was 89.4%. It also gave an Activity (SNB-19) of 93.46%, an Activity (MDA-MB-231) of 89.94% and an Activity (HCC 2998) of 109.37%. The Activity (NCI-H322M) was 105.8%, the Activity (HT-29) was 93.03% and the Activity (MCF7) was 72.9%. For the same compound, the Activity (HCT-15) was 97.68%, the Activity (IGROV-1) was 85.79% and the Activity (U-251) was 89.34%. For the same compound, the Activity (MDA-MB-468) was 76.71%, the Activity (UACC-62) was 78.13% and the Activity (HCT-116) was 81.87%. For the same compound, the Activity (SF-295) was 74.11%, the Activity (TK-10) was 154.6% and the Activity (SK-MEL-5) was 90.4%. The Activity (786-0) was 100.84%, the Activity (T47D) was 67.17% and the Activity (OVCAR-8) was 97.42%. For the same compound, the Activity (NCI-H226) was 16.9%, the Activity (A549) was 90.89% and the Activity (BT-549) was 107.13%. For the same compound, the Activity (HOP-62) was 81.96%, the Activity (OVCAR-3) was 95.7% and the Activity (SF-268) was 95.57%. It also gave an Activity (MDA-MB-435) of 106.21%, an Activity (NCI-H460) of 55.83% and an Activity (M14) of 93.78%. For the same compound, the Activity (UO-31) was 71.93%, the Activity (SF-539) was 96.45% and the Activity (SK-OV-3) was 71.03%. It also gave an Activity (PC-3) of 84.66%, an Activity (DU-145) of 103.96% and an Activity (A498) of 89.58%. For the same compound, the Activity (HOP-92) was 94.45%, the Activity (COLO 205) was 96.36% and the Activity (RXF 393) was 92.68%. For the same compound, the Activity (ACHN) was 84.07%, the Activity (SNB-75) was 80.99% and the Activity [1] was 88.18%. It also gave an Activity (SK-MEL-2) of 90.21%, an Activity (OVCAR-4) of 88.56% and an Activity (OVCAR-5) of 43.95%. For the same compound, the Activity (SR) was 86.52%, the Activity (NCI-H522) was 86.7% and the Activity (KM12) was 93.39%. The Activity (LOX IMVI) was 87%, the Activity (Malme-3M) was 92.02% and the Activity (EKVX) was 82.36%. The Activity [2] was 90.49%, the Activity (SN12C) was 101.76% and the Activity (SK-MEL-28) was 98.38%.
